ChEMBL document CHEMBL3616442, “Unconventional Knoevenagel-type indoles: Synthesis and cell-based studies for the identification of pro-apoptotic agents” (Eur J Med Chem, 2015)

Key:
DU-145 = experiment: Growth inhibition of human DU145 cells after 48 hrs by sulforhodamine B assay; format: functional; settings: DU-145, 48 h
Method in brief: (§1)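 NCI 60-cell-line screen. Compounds tested at five 10-fold dilutions from 10^-4 to 10^-8 M. Cells exposed for the last 48 h of a 72 h incubation, growth estimated by sulforhodamine B protein assay. GI50 is the concentration giving 50% growth inhibition. Values beyond the tested range are expressed as greater or lesser than the extreme concentration.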

T47D = experiment: Growth inhibition of human T47D cells after 48 hrs by sulforhodamine B assay; format: functional
[1] = Growth inhibition of human COLO205 cells after 48 hrs by sulforhodamine B assay; format: functional; settings: COLO 205, 48 h; method in brief: as §1
SK-OV-3 = experiment: Growth inhibition of human SKOV3 cells after 48 hrs by sulforhodamine B assay; format: functional; settings: SK-OV-3, 48 h
HCT-15 = experiment: Growth inhibition of human HCT15 cells after 48 hrs by sulforhodamine B assay; format: functional; settings: HCT-15, 48 h; method in brief: as §1
[2] = Growth inhibition of human HOP92 cells after 48 hrs by sulforhodamine B assay; format: functional; settings: HOP-92, 48 h; method in brief: as §1
MDA-MB-468 = experiment: Growth inhibition of human MDA-MB-468 cells after 48 hrs by sulforhodamine B assay; format: functional; settings: MDA-MB-468, 48 h; method in brief: as §1
ACHN = experiment: Growth inhibition of human ACHN cells after 48 hrs by sulforhodamine B assay; format: functional; method in brief: as §1
KM12 = experiment: Growth inhibition of human KM12 cells after 48 hrs by sulforhodamine B assay; format: functional; settings: KM12, 48 h; method in brief: as §1
MDA-MB-231 = experiment: Growth inhibition of human MDA-MB-231 cells after 48 hrs by sulforhodamine B assay; format: functional; settings: MDA-MB-231, 48 h; method in brief: as §1
IGROV-1 = experiment: Growth inhibition of human IGROV1 cells after 48 hrs by sulforhodamine B assay; format: functional; settings: IGROV-1, 48 h; method in brief: as §1
SN12C = experiment: Growth inhibition of human SN12C cells after 48 hrs by sulforhodamine B assay; format: functional
[3] = Growth inhibition of human NCI-ADR-RES cells after 48 hrs by sulforhodamine B assay; format: functional; method in brief: as §1
U-251 = experiment: Growth inhibition of human U251 cells after 48 hrs by sulforhodamine B assay; format: functional; settings: U-251, 48 h
[4] = Growth inhibition of human RXF393 cells after 48 hrs by sulforhodamine B assay; format: functional; settings: RXF 393, 48 h
SNB-75 = experiment: Growth inhibition of human SNB75 cells after 48 hrs by sulforhodamine B assay; format: functional; settings: SNB-75, 48 h
HCT-116 = experiment: Growth inhibition of human HCT116 cells after 48 hrs by sulforhodamine B assay; format: functional; settings: HCT-116, 48 h; method in brief: as §1
[5] = Growth inhibition of human LOXIMVI cells after 48 hrs by sulforhodamine B assay; format: functional; settings: LOX IMVI; method in brief: as §1
MT4 = experiment: Antiproliferative activity against human MT4 cells after 96 hrs by MTT assay; format: functional, cell-based; settings: MT4, 96 h
Method in brief: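 Exponentially growing MT-4 cells (CD4+ human T-cells carrying integrated HTLV-1 genome), seeded at 1×10^5 cells/mL in RPMI-1640 with 10% FCS and antibiotics. Serial dilutions of compound (DMSO stock 100 mM, diluted in medium), 37 °C, 5% CO₂, 96 h. Viability read by MTT. 50% inhibition versus untreated controls by linear regression. Mean ± SD of three independent determinations.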

SF-268 = experiment: Growth inhibition of human SF268 cells after 48 hrs by sulforhodamine B assay; format: functional; settings: SF-268, 48 h
HT-29 = experiment: Growth inhibition of human HT-29 cells after 48 hrs by sulforhodamine B assay; format: functional; settings: HT-29, 48 h; method in brief: as §1
NCI-H522 = experiment: Growth inhibition of human NCI-H522 cells after 48 hrs by sulforhodamine B assay; format: functional; settings: NCI-H522, 48 h; method in brief: as §1
SNB-19 = experiment: Growth inhibition of human SNB19 cells after 48 hrs by sulforhodamine B assay; format: functional; settings: SNB-19, 48 h
[6] = Growth inhibition of human MOLT4 cells after 48 hrs by sulforhodamine B assay; format: functional; settings: MOLT-4, 48 h; method in brief: as §1
[7] = Growth inhibition of human RPMI8226 cells after 48 hrs by sulforhodamine B assay; format: functional; settings: RPMI-8226, 48 h
A549 = experiment: Growth inhibition of human A549 cells after 48 hrs by sulforhodamine B assay; format: functional; settings: A549, 48 h; method in brief: as §1
PC-3 = experiment: Growth inhibition of human PC3 cells after 48 hrs by sulforhodamine B assay; format: functional; settings: PC-3, 48 h
HOP-62 = experiment: Growth inhibition of human HOP62 cells after 48 hrs by sulforhodamine B assay; format: functional; settings: HOP-62, 48 h; method in brief: as §1
A498 = experiment: Growth inhibition of human A498 cells after 48 hrs by sulforhodamine B assay; format: functional; settings: A498, 48 h; method in brief: as §1
MDA-MB-435 = experiment: Growth inhibition of human MDA-MB-435 cells after 48 hrs by sulforhodamine B assay; format: functional; settings: MDA-MB-435, 48 h; method in brief: as §1
CAKI-1 = experiment: Growth inhibition of human CAKI-1 cells after 48 hrs by sulforhodamine B assay; format: functional; settings: CAKI-1, 48 h; method in brief: as §1
Malme-3M = experiment: Growth inhibition of human MALME-3M cells after 48 hrs by sulforhodamine B assay; format: functional; method in brief: as §1
K562 = experiment: Growth inhibition of human K562 cells after 48 hrs by sulforhodamine B assay; format: functional; settings: K562, 48 h; method in brief: as §1
OVCAR-4 = experiment: Growth inhibition of human OVCAR4 cells after 48 hrs by sulforhodamine B assay; format: functional; settings: OVCAR-4, 48 h; method in brief: as §1
SK-MEL-5 = experiment: Growth inhibition of human SK-MEL-5 cells after 48 hrs by sulforhodamine B assay; format: functional; settings: SK-MEL-5, 48 h
HL-60(TB) = experiment: Growth inhibition of human HL-60(TB) cells after 48 hrs by sulforhodamine B assay; format: functional; settings: HL-60, 48 h
Method in brief: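 NCI 60-cell-line screen, HL-60(TB) included. Compound given at five 10-fold dilutions from 10^-4 to 10^-8 M. Cells exposed for the last 48 h of a 72 h incubation. Growth or viability estimated by sulforhodamine B protein assay. GI50 is the concentration giving 50% growth inhibition. Values outside the tested range are reported as greater or less than the highest or lowest concentration.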

UACC-257 = experiment: Growth inhibition of human UACC257 cells after 48 hrs by sulforhodamine B assay; format: functional; settings: UACC-257, 48 h
NCI-H322M = experiment: Growth inhibition of human NCI-H322M cells after 48 hrs by sulforhodamine B assay; format: functional; method in brief: as §1
SW-620 = experiment: Growth inhibition of human SW620 cells after 48 hrs by sulforhodamine B assay; format: functional; settings: SW-620, 48 h
SK-MEL-2 = experiment: Growth inhibition of human SK-MEL-2 cells after 48 hrs by sulforhodamine B assay; format: functional; settings: SK-MEL-2, 48 h
TK-10 = experiment: Growth inhibition of human TK10 cells after 48 hrs by sulforhodamine B assay; format: functional; settings: TK-10, 48 h
[8] = Growth inhibition of human BT549 cells after 48 hrs by sulforhodamine B assay; format: functional; settings: BT-549, 48 h; method in brief: as §1

Work on COc1ccc(-c2[nH]c3ccccc3c2C=C(C#N)C#N)cc1 yielded a GI50 (DU-145) of 0.484 µM, a GI50 (T47D) of 0.481 µM and a GI50 [1] of 0.223 µM. The GI50 (SK-OV-3) was 0.445 µM, the GI50 (HCT-15) was 0.593 µM and the GI50 [2] was 1.2 µM. For the same compound, the GI50 (MDA-MB-468) was 0.418 µM, the GI50 (ACHN) was 2.3 µM and the GI50 (KM12) was 0.374 µM. It also gave a GI50 (MDA-MB-231) of 0.562 µM, a GI50 (IGROV-1) of 1.4 µM and a GI50 (SN12C) of 1.2 µM. The GI50 [3] was 0.343 µM, the GI50 (U-251) was 0.483 µM and the GI50 [4] was 0.518 µM. The GI50 (SNB-75) was 0.418 µM, the GI50 (HCT-116) was 0.411 µM and the GI50 [5] was 1.8 µM. The EC50 (MT4) was 0.3 µM, the GI50 (SF-268) was 0.709 µM and the GI50 (HT-29) was 0.354 µM. It also gave a GI50 (NCI-H522) of 0.798 µM, a GI50 (SNB-19) of 1.8 µM and a GI50 [6] of 0.578 µM. For the same compound, the GI50 [7] was 0.49 µM, the GI50 (A549) was 0.7 µM and the GI50 (PC-3) was 0.547 µM. For the same compound, the GI50 (HOP-62) was 1.2 µM, the GI50 (A498) was 0.458 µM and the GI50 (MDA-MB-435) was 0.128 µM. For the same compound, the GI50 (CAKI-1) was 0.679 µM, the GI50 (Malme-3M) was 0.874 µM and the GI50 (K562) was 0.343 µM. It also gave a GI50 (OVCAR-4) of 0.798 µM, a GI50 (SK-MEL-5) of 0.35 µM and a GI50 (HL-60(TB)) of 0.271 µM. It also gave a GI50 (UACC-257) of 0.424 µM, a GI50 (NCI-H322M) of 0.49 µM and a GI50 (SW-620) of 0.44 µM. The GI50 (SK-MEL-2) was 0.763 µM, the GI50 (TK-10) was 0.925 µM and the GI50 [8] was 0.769 µM.

With N#CC(C#N)=Cc1c(-c2ccccc2)[nH]c2ccccc12 the GI50 (DU-145) was 3.3 µM, the GI50 (T47D) was 4.6 µM and the GI50 [1] was 1.8 µM. For the same compound, the GI50 (SK-OV-3) was 6 µM, the GI50 (HCT-15) was 0.971 µM and the GI50 [2] was 7.7 µM. For the same compound, the GI50 (MDA-MB-468) was 1 µM, the GI50 (ACHN) was 7.3 µM and the GI50 (KM12) was 0.684 µM. For the same compound, the GI50 (MDA-MB-231) was 1.8 µM, the GI50 (IGROV-1) was 0.757 µM and the GI50 (SN12C) was 6.8 µM. It also gave a GI50 [3] of 0.826 µM, a GI50 (U-251) of 1.2 µM and a GI50 [4] of 3.3 µM. For the same compound, the GI50 (SNB-75) was 2 µM, the GI50 (HCT-116) was 2.3 µM and the GI50 [5] was 3.3 µM. It also gave an EC50 (MT4) of 0.4 µM, a GI50 (SF-268) of 13.4 µM and a GI50 (HT-29) of 0.526 µM. The GI50 (NCI-H522) was 9.6 µM, the GI50 (SNB-19) was 5.7 µM and the GI50 [6] was 43.2 µM. For the same compound, the GI50 [7] was 0.582 µM, the GI50 (A549) was 4.6 µM and the GI50 (PC-3) was 3 µM. It also gave a GI50 (HOP-62) of 11.3 µM, a GI50 (A498) of 3 µM and a GI50 (MDA-MB-435) of 0.246 µM. For the same compound, the GI50 (CAKI-1) was 6.1 µM, the GI50 (Malme-3M) was 26 µM and the GI50 (K562) was 0.478 µM. It also gave a GI50 (OVCAR-4) of 5.2 µM, a GI50 (SK-MEL-5) of 1.1 µM and a GI50 (HL-60(TB)) of 1.8 µM. For the same compound, the GI50 (UACC-257) was 28.1 µM, the GI50 (NCI-H322M) was 11.4 µM and the GI50 (SW-620) was 0.539 µM. The GI50 (SK-MEL-2) was 27.6 µM, the GI50 (TK-10) was 5.3 µM and the GI50 [8] was 9.4 µM.
